Test results reported in ChEMBL document CHEMBL3785055, “Arginine-linked neomycin B dimers: synthesis, rRNA binding, and resistance enzyme activity” (Medchemcomm, 2016).
Values after ≈ are worked out from the molar mass of the structure shown. Active and inactive are the calls of the source. No cut-off for these calls is given here.

How the values were obtained:
[1] = system: Staphylococcus epidermidis; assay: Antibacterial activity against Staphylococcus epidermidis ATCC 12228 after 16 to 20 hrs by MTT assay; type: functional
Summary of the method: (§1)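 Strains grown in LB 24 h at 37 °C, 250 rpm; overnight culture diluted 1:1000, grown 4 h, diluted 1:1000 again and added to microplates. Incubation 16–20 h at 37 °C; growth read visually and with MTT (1 mg/mL).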

Staphylococcus aureus [2] = assay: Antibacterial activity against Staphylococcus aureus ATCC 25923 after 16 to 20 hrs by MTT assay; type: functional; summary of the method: as §1
[3] = Selectivity factor, ratio of IC50 for human rRNA A-site to IC50 for Escherichia coli rRNA A-site
Summary of the method: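 Ratio from F-NEO displacement titrations, 0.002–2.0 μM compound against 0.1 μM F-NEO:A-site complex (485/535 nm). Measured IC50 stands in for the unmeasurable competition constants in Kd(human)/Kd(E. coli) = 5.75 × K(E. coli)/K(human). Buffer 10 mM HEPES, 50 mM NaCl, 0.4 mM EDTA, pH 7.0.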

[4] = Displacement of F-NEO from human rRNA A-site by fluorescence assay
[5] = Displacement of F-NEO from Escherichia coli rRNA A-site by fluorescence assay
Bacillus cereus = assay: Antibacterial activity against Bacillus cereus ATCC 11778 after 16 to 20 hrs by MTT assay; type: functional; summary of the method: as §1
Staphylococcus aureus [6] = assay: Activity at Staphylococcus aureus AAC(6')-1e/APH(2'')-1a in presence of AcCoA by Ellmans method relative to NEO
[7] = Activity at Eis (unknown origin) at 100 uM in presence of AcCoA by Ellmans method relative to NEO
Summary of the method: (§2)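 Acetylation followed by Ellman's method at 412 nm, 2 mM DTNB, 100 μM compound, 25 °C, triplicate, rates normalized to NEO. AcCoA 500 μM for Eis, 150 μM for AAC(3)-IV; enzyme 0.5 μM for Eis, 0.125 μM for AAC(3)-IV; 50 mM buffer.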

[8] = Activity at APH(3')-1a (unknown origin) at 100 uM in presence of […] by […] relative to NEO
Staphylococcus aureus [9] = assay: Activity at Staphylococcus aureus APH(2'')-1a at 100 uM in presence of […] by […] relative to NEO
[10] = system: Mycobacterium tuberculosis; assay: Activity at Mycobacterium tuberculosis AAC(2')-1c at 100 uM in presence of AcCoA by Ellmans method relative to NEO
Summary of the method: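 N-acetylation by AAC(2')-Ic (0.125 μM enzyme) of 100 μM compound with 150 μM AcCoA and 2 mM DTNB in 100 mM buffer, 25 °C. Thiol release followed at 412 nm (ε = 14,150 M⁻¹cm⁻¹). Rates normalized to neomycin B, triplicate.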

Escherichia coli = assay: Activity at Escherichia coli AAC(3)-4 at 100 uM in presence of AcCoA by Ellmans method relative to NEO; summary of the method: as §2

SMILES: NCC1O[C@H](O[C@H]2[C@@H](O)[C@H](O[C@H]3[C@H](O)[C@@H](N)C[C@@H](N)[C@@H]3O[C@H]3O[C@H](CN)[C@@H](O)[C@H](O)[C@H]3N)O[C@@H]2CO)[C@H](N)[C@@H](O)[C@@H]1O (some centres undefined)
- MIC [1]: 0.2 µM (≈ 0.123 µg/mL)
- MIC (Staphylococcus aureus [2]): 0.2 µM (≈ 0.123 µg/mL)
- Ratio IC50 [3]: 5
- IC50 [4]: 76 µM
- IC50 [5]: 87 µM
- MIC (Bacillus cereus): ≤ 0.1 µM

SMILES: N=C(N)NCCC[C@H](NC(=O)CCCCCCCNC(=O)c1cc(-c2cn(C[C@@H]3O[C@H](O[C@H]4[C@H](O)[C@@H](N)C[C@@H](N)[C@@H]4O[C@H]4O[C@H](CN)[C@@H](O)[C@H](O)[C@H]4N)[C@@H](O)[C@H]3O[C@H]3O[C@@H](CN)[C@@H](O)[C@H](O)[C@H]3N)nn2)cc(-c2cn(C[C@H]3O[C@@H](O[C@@H]4[C@@H](O)[C@H](N)C[C@H](N)[C@H]4O[C@@H]4O[C@@H](CN)[C@H](O)[C@@H](O)[C@@H]4N)[C@H](O)[C@@H]3O[C@@H]3O[C@H](CN)[C@H](O)[C@@H](O)[C@@H]3N)nn2)c1)C(N)=O (stereo in doubt)
- MIC [1]: 25 µM (≈ 43.6 µg/mL)
- MIC (Staphylococcus aureus [2]): > 50 µM
- Ratio IC50 [3]: 5.2
- Activity (Staphylococcus aureus [6]): inactive
- IC50 [4]: 43 µM
- Activity [7]: inactive
- Activity [8]: inactive
- IC50 [5]: 48 µM
- Activity (Staphylococcus aureus [9]): inactive
- MIC (Bacillus cereus): 3 µM (≈ 5.24 µg/mL)
- Activity [10]: inactive

SMILES: N=C(N)NCCC[C@H](NC(=O)CCCCCCCCNC(=O)c1cc(-c2cn(C[C@@H]3O[C@H](O[C@H]4[C@H](O)[C@@H](N)C[C@@H](N)[C@@H]4O[C@H]4O[C@H](CN)[C@@H](O)[C@H](O)[C@H]4N)[C@@H](O)[C@H]3O[C@H]3O[C@@H](CN)[C@@H](O)[C@H](O)[C@H]3N)nn2)cc(-c2cn(C[C@H]3O[C@@H](O[C@@H]4[C@@H](O)[C@H](N)C[C@H](N)[C@H]4O[C@@H]4O[C@@H](CN)[C@H](O)[C@@H](O)[C@@H]4N)[C@H](O)[C@@H]3O[C@@H]3O[C@H](CN)[C@H](O)[C@@H](O)[C@@H]3N)nn2)c1)C(N)=O (stereo in doubt)
- MIC [1]: 50 µM (≈ 88 µg/mL)
- MIC (Staphylococcus aureus [2]): > 50 µM
- Ratio IC50 [3]: 5.9
- Activity (Staphylococcus aureus [6]): inactive
- IC50 [4]: 62 µM
- Activity [7]: inactive
- Activity [8]: inactive
- IC50 [5]: 60 µM
- Activity (Staphylococcus aureus [9]): inactive
- MIC (Bacillus cereus): 3 µM (≈ 5.28 µg/mL)
- Activity [10]: inactive

SMILES: N=C(N)NCCC[C@H](NC(=O)CNC(=O)c1cc(-c2cn(C[C@H]3O[C@@H](O[C@@H]4[C@@H](O)[C@H](N)C[C@H](N)[C@H]4O[C@H]4O[C@H](CN)[C@@H](O)[C@H](O)[C@H]4N)[C@H](O)[C@@H]3O[C@H]3O[C@@H](CN)[C@@H](O)[C@H](O)[C@H]3N)nn2)cc(-c2cn(C[C@H]3O[C@@H](O[C@H]4[C@H](O)[C@@H](N)C[C@@H](N)[C@@H]4O[C@@H]4O[C@@H](CN)[C@H](O)[C@@H](O)[C@@H]4N)[C@H](O)[C@@H]3O[C@H]3O[C@@H](CN)[C@@H](O)[C@H](O)[C@H]3N)nn2)c1)C(N)=O (stereo in doubt)
- MIC [1]: > 50 µM
- MIC (Staphylococcus aureus [2]): 50 µM (≈ 83.1 µg/mL)
- Ratio IC50 [3]: 5.3
- Activity (Staphylococcus aureus [6]): inactive
- IC50 [4]: 58 µM
- Activity [7]: inactive
- Activity [8]: inactive
- Activity (Escherichia coli): Active
- IC50 [5]: 62 µM
- Activity (Staphylococcus aureus [9]): inactive
- MIC (Bacillus cereus): 1.6 µM (≈ 2.66 µg/mL)
- Activity [10]: inactive

SMILES: N=C(N)NCCC[C@H](NC(=O)CCCCNC(=O)c1cc(-c2cn(C[C@@H]3O[C@H](O[C@H]4[C@H](O)[C@@H](N)C[C@@H](N)[C@@H]4O[C@H]4O[C@H](CN)[C@@H](O)[C@H](O)[C@H]4N)[C@@H](O)[C@H]3O[C@H]3O[C@@H](CN)[C@@H](O)[C@H](O)[C@H]3N)nn2)cc(-c2cn(C[C@H]3O[C@@H](O[C@@H]4[C@@H](O)[C@H](N)C[C@H](N)[C@H]4O[C@@H]4O[C@@H](CN)[C@H](O)[C@@H](O)[C@@H]4N)[C@H](O)[C@@H]3O[C@@H]3O[C@H](CN)[C@H](O)[C@@H](O)[C@@H]3N)nn2)c1)C(N)=O (stereo in doubt)
- MIC [1]: > 50 µM
- MIC (Staphylococcus aureus [2]): > 50 µM
- Ratio IC50 [3]: 7.4
- Activity (Staphylococcus aureus [6]): inactive
- IC50 [4]: 70 µM
- Activity [7]: inactive
- Activity [8]: inactive
- Activity (Escherichia coli): Active
- IC50 [5]: 52 µM
- Activity (Staphylococcus aureus [9]): inactive
- MIC (Bacillus cereus): 3 µM (≈ 5.11 µg/mL)
- Activity [10]: inactive

SMILES: N=C(N)NCCC[C@H](NC(=O)CCNC(=O)c1cc(-c2cn(C[C@@H]3O[C@H](O[C@H]4[C@H](O)[C@@H](N)C[C@@H](N)[C@@H]4O[C@H]4O[C@H](CN)[C@@H](O)[C@H](O)[C@H]4N)[C@@H](O)[C@H]3O[C@H]3O[C@@H](CN)[C@@H](O)[C@H](O)[C@H]3N)nn2)cc(-c2cn(C[C@H]3O[C@@H](O[C@@H]4[C@@H](O)[C@H](N)C[C@H](N)[C@H]4O[C@@H]4O[C@@H](CN)[C@H](O)[C@@H](O)[C@@H]4N)[C@H](O)[C@@H]3O[C@@H]3O[C@H](CN)[C@H](O)[C@@H](O)[C@@H]3N)nn2)c1)C(N)=O (stereo in doubt)
- MIC [1]: 50 µM (≈ 83.8 µg/mL)
- MIC (Staphylococcus aureus [2]): 50 µM (≈ 83.8 µg/mL)
- Ratio IC50 [3]: 4.7
- Activity (Staphylococcus aureus [6]): inactive
- IC50 [4]: 58 µM
- Activity [7]: inactive
- Activity [8]: inactive
- Activity (Escherichia coli): Active
- IC50 [5]: 70 µM
- Activity (Staphylococcus aureus [9]): inactive
- MIC (Bacillus cereus): 0.8 µM (≈ 1.34 µg/mL)
- Activity [10]: inactive

SMILES: N=C(N)NCCC[C@H](NC(=O)CCCCCNC(=O)c1cc(-c2cn(C[C@@H]3O[C@H](O[C@H]4[C@H](O)[C@@H](N)C[C@@H](N)[C@@H]4O[C@H]4O[C@H](CN)[C@@H](O)[C@H](O)[C@H]4N)[C@@H](O)[C@H]3O[C@H]3O[C@@H](CN)[C@@H](O)[C@H](O)[C@H]3N)nn2)cc(-c2cn(C[C@H]3O[C@@H](O[C@@H]4[C@@H](O)[C@H](N)C[C@H](N)[C@H]4O[C@@H]4O[C@@H](CN)[C@H](O)[C@@H](O)[C@@H]4N)[C@H](O)[C@@H]3O[C@@H]3O[C@H](CN)[C@H](O)[C@@H](O)[C@@H]3N)nn2)c1)C(N)=O (stereo in doubt)
- MIC [1]: > 50 µM
- MIC (Staphylococcus aureus [2]): > 50 µM
- Ratio IC50 [3]: 7.2
- Activity (Staphylococcus aureus [6]): inactive
- IC50 [4]: 68 µM
- Activity [7]: inactive
- Activity [8]: inactive
- Activity (Escherichia coli): Active
- IC50 [5]: 54 µM
- Activity (Staphylococcus aureus [9]): inactive
- MIC (Bacillus cereus): 1.6 µM (≈ 2.75 µg/mL)
- Activity [10]: inactive

SMILES: N=C(N)NCCC[C@H](NC(=O)CCCCCCNC(=O)c1cc(-c2cn(C[C@@H]3O[C@H](O[C@H]4[C@H](O)[C@@H](N)C[C@@H](N)[C@@H]4O[C@H]4O[C@H](CN)[C@@H](O)[C@H](O)[C@H]4N)[C@@H](O)[C@H]3O[C@H]3O[C@@H](CN)[C@@H](O)[C@H](O)[C@H]3N)nn2)cc(-c2cn(C[C@H]3O[C@@H](O[C@@H]4[C@@H](O)[C@H](N)C[C@H](N)[C@H]4O[C@@H]4O[C@@H](CN)[C@H](O)[C@@H](O)[C@@H]4N)[C@H](O)[C@@H]3O[C@@H]3O[C@H](CN)[C@H](O)[C@@H](O)[C@@H]3N)nn2)c1)C(N)=O (stereo in doubt)
- MIC [1]: > 50 µM
- MIC (Staphylococcus aureus [2]): > 50 µM
- Ratio IC50 [3]: 7.3
- Activity (Staphylococcus aureus [6]): inactive
- IC50 [4]: 56 µM
- Activity [7]: inactive
- Activity [8]: inactive
- IC50 [5]: 44 µM
- Activity (Staphylococcus aureus [9]): inactive
- MIC (Bacillus cereus): 3 µM (≈ 5.2 µg/mL)
- Activity [10]: inactive

SMILES: N=C(N)NCCC[C@@H](NC(=O)CCCNC(=O)c1cc(-c2cn(C[C@@H]3O[C@H](O[C@@H]4[C@@H](O)[C@H](N)C[C@H](N)[C@H]4O[C@@H]4O[C@@H](CN)[C@H](O)[C@@H](O)[C@@H]4N)[C@@H](O)[C@H]3O[C@@H]3O[C@H](CN)[C@H](O)[C@@H](O)[C@@H]3N)nn2)cc(-c2cn(C[C@H]3O[C@@H](O[C@@H]4[C@@H](O)[C@H](N)C[C@H](N)[C@H]4O[C@@H]4O[C@@H](CN)[C@H](O)[C@@H](O)[C@@H]4N)[C@H](O)[C@@H]3O[C@@H]3O[C@H](CN)[C@H](O)[C@@H](O)[C@@H]3N)nn2)c1)C(N)=O (stereo in doubt)
- MIC [1]: > 50 µM
- MIC (Staphylococcus aureus [2]): > 50 µM
- Ratio IC50 [3]: 5.3
- Activity (Staphylococcus aureus [6]): inactive
- IC50 [4]: 52 µM
- Activity [7]: inactive
- Activity [8]: inactive
- Activity (Escherichia coli): Active
- IC50 [5]: 56 µM
- Activity (Staphylococcus aureus [9]): inactive
- MIC (Bacillus cereus): 1.6 µM (≈ 2.7 µg/mL)
- Activity [10]: inactive
